Reference: ChEMBL document CHEMBL5360632, “Quinazolinone Compounds Have Potent Antiviral Activity against Zika and Dengue Virus” (J Med Chem, 2023)

Key:
[1] = tested on: Zika virus; assay: (§1) Antiviral activity against ZIKV FLR infected in Vero cells assessed as inhibition of viral replication by measuring reduction in cytopathic effect at 10 uM preincubated with compounds for 2 hrs followed by replacement with fresh media containing compounds and measured after 48 hrs by MTT assay relative to control; type: functional; settings: time 50 hrs
In short: (§2)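 Monolayers of 2 × 10^4 cells/well in DMEM with 2% FBS. Infected at 0.1 MOI together with compound for 2h. Wells washed with PBS, then fresh medium with compound added in duplicate and incubated 48h at 37 °C. Supernatant titred by end-point dilution: half-log dilutions on Vero monolayers in quadruplicate for 5–7 days, CPE by microscope then MTT. TCID50 compared with untreated; EC50 from dose-response fit of ≥2 independent experiments.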

[2] = tested on: Zika virus; assay: as §1, with “1” for “10”; type: functional; settings: time 50 hrs; in short: as §2
[3] = tested on: Zika virus; assay: Antiviral activity against ZIKV FLR infected in Vero cells assessed as inhibition of viral replication by measuring reduction in cytopathic effect preincubated with compounds for 2 hrs followed by replacement with fresh media containing compounds and measured after 48 hrs by MTT assay; type: functional, organism-based; in short: as §2
[4] = tested on: Zika virus; assay: Antiviral activity against ZIKV FLR infected in human U87 cells assessed as inhibition of viral replication pretreated with compounds for 2 hrs followed by replacement with fresh medium containing compound and measured after 48 hrs by MTT assay; type: functional, organism-based; settings: U-87 MG; in short: as §2
[5] = tested on: Zika virus; assay: Antiviral activity against ZIKV FLR infected in mosquito C6/36 cells assessed as inhibition of viral replication pretreated with compounds for 2 hrs followed by replacement with fresh medium containing compound and measured after 48 hrs bt MTT assay; type: functional, organism-based; in short: as §2
[6] = tested on: U-87 MG; assay: Cytotoxicity against human U87 cells assessed as reduction in cell viability; type: toxicity, cell-based; settings: u-87mg atcc
[7] = tested on: dengue virus type 2; assay: Antiviral activity against Dengue virus serotype 2 K0049 infected in Vero cells assessed as inhibition of viral replication pretreated for 2 hrs followed by replacement with fresh medium containing compound and measured after 48 hrs by MTT assay; type: functional, organism-based; in short: as §2
[8] = tested on: Vero; assay: Cytotoxicity against African green monkey Vero cells at 10 uM; type: toxicity, cell-based; settings: chlorocebus sabaeus
In short: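 Vero monolayers in 96-well plates, treated with compound at 10 μM in duplicate for 72 h during the phenotypic anti-ZIKV screen (0.1 MOI ZIKV FLR strain). An MTT assay optionally quantified viable cells.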

[9] = tested on: Zika virus; assay: Antiviral activity against ZIKV FLR infected in Vero cells assessed as inhibition of viral replication by measuring log reduction in cytopathic effect at 10 uM preincubated with compounds for 2 hrs followed by replacement with fresh media containing compounds and measured after 48 hrs by MTT assay; type: functional; settings: time 50 hrs; in short: as §2
[10] = tested on: Zika virus; assay: Antiviral activity against ZIKV FLR infected in Vero cells assessed as inhibition of viral replication by measuring log reduction in cytopathic effect at 1 uM preincubated with compounds for 2 hrs followed by replacement with fresh media containing compounds and measured after 48 hrs by MTT assay; type: functional; settings: time 50 hrs; in short: as §2
[11] = tested on: Zika virus; assay: Antiviral activity against ZIKV FLR infected in Vero cells assessed as reduction in number of viral RNA copies by qRT-PCR analysis; type: functional, organism-based; settings: dose 0.3-10 µM
In short: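 Viral RNA measured in cell supernatant after compound treatment. Copies/mL calculated from a standard curve.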

SMILES: COc1cccc(-n2c(/C=C/c3cccc(OC)n3)nc3ccc(N4CCCCC4)cc3c2=O)c1
- inhibition at 10 µM [1]: 99.9%
- inhibition at 1 µM [2]: 90%
- EC50 [3]: 0.21 µM
- EC50 [4]: 0.69 µM
- EC50 [5]: 0.77 µM
- CC50 [6]: > 20 µM
- EC50 [7]: 0.56 µM

SMILES: COc1cccc(CCc2nc3ccc(N4CCCCC4)cc3c(=O)n2-c2cccc(C(C)(C)C)c2)n1
- inhibition at 10 µM [1]: 0%

SMILES: Cc1ccccc1-n1c(/C=C/c2cccnc2)nc2ccccc2c1=O
- inhibition at 10 µM [1]: 0%

SMILES: CC(C)(C)c1cccc(-n2c(/C=C/c3ccncc3)nc3ccccc3c2=O)c1
- inhibition at 10 µM [1]: 68.4%

SMILES: COc1cccc(/C=C/c2nc3ccc(N4CCN(C)CC4)cc3c(=O)n2-c2cccc(C(C)(C)C)c2)n1
- Activity [8]: Toxic

SMILES: CC(C)(C)c1cccc(-n2c(/C=C/c3cccnc3)nc3ccccc3c2=O)c1
- inhibition at 10 µM [1]: 0%

SMILES: COc1cccc(/C=C/c2nc3ccc(N4CCOCC4)cc3c(=O)n2-c2cccc(C)c2)n1
- inhibition at 10 µM [1]: 90%

SMILES: CC(C)(C)c1cccc(-n2c(/C=C/c3ccncc3)nc3ccc(N4CCCCC4)cc3c2=O)c1
- inhibition at 10 µM [1]: 68.4%

SMILES: COc1ccccc1/C=C/c1nc2ccccc2c(=O)n1-c1cccc(C(C)(C)C)c1
- inhibition at 10 µM [1]: 0%

SMILES: COc1cccc(/C=C/c2nc3ccc(C4=CCOCC4)cc3c(=O)n2-c2cccc(C(C)(C)C)c2)n1
- inhibition at 10 µM [1]: 96.8%

SMILES: CC(C)(C)c1cccc(-n2c(/C=C/c3cncnc3)nc3ccccc3c2=O)c1
- inhibition at 10 µM [1]: 68.4%

SMILES: COc1cccc(/C=C/c2nc3ccc(N4CCCC4)cc3c(=O)n2-c2cccc(C(C)(C)C)c2)n1
- inhibition at 10 µM [1]: 68.4%

SMILES: COc1cccc(/C=C/c2nc3ccc(N4CCCCC4)cc3c(=O)n2-c2cccc(C)c2)n1
- inhibition at 10 µM [1]: 99.9%
- inhibition at 1 µM [2]: 0%

SMILES: COc1cccc(CCc2nc3ccc(N4CCOCC4)cc3c(=O)n2-c2cccc(C(C)(C)C)c2)n1
- inhibition at 10 µM [1]: 0%

SMILES: CC(C)(C)c1cccc(-n2c(/C=C/c3ccc(C(F)(F)F)nc3)nc3ccccc3c2=O)c1
- inhibition at 10 µM [1]: 90%
- log(activity) [9]: 0.5

SMILES: COc1cccc(/C=C/c2nc3ccccc3c(=O)n2-c2cccc(C(C)(C)C)c2)n1
- inhibition at 10 µM [1]: 0%

SMILES: COc1cccc(/C=C/c2nc3ccc(N4CCCCC4)cc3c(=O)n2-c2cccc(C(F)(F)F)c2)n1
- inhibition at 10 µM [1]: 99%

SMILES: CCN(CC)CCCC(C)Nc1ccnc2cc(Cl)ccc12 (configuration not stated) [CHLOROQUINE]
- inhibition at 10 µM [1]: 90%

SMILES: COc1cccc(/C=C/c2nc3ccc(N4CCCCC4)cc3c(=O)n2-c2cccc(C(C)(C)C)c2)c1
- inhibition at 10 µM [1]: 99.9%
- inhibition at 1 µM [2]: 68.4%

SMILES: CC(C)(C)c1cccc(-n2c(/C=C/c3ccc(C(F)(F)F)nc3)nc3ccc(N4CCCCC4)cc3c2=O)c1
- inhibition at 10 µM [1]: 90%

SMILES: COc1cccc(/C=C/c2nc3ccc(N4CCN(C(=O)OC(C)(C)C)CC4)cc3c(=O)n2-c2cccc(C(C)(C)C)c2)n1
- inhibition at 10 µM [1]: 99%

SMILES: COc1cccc(/C=C/c2nc3ccc(-c4ccc(N(C)C)cc4)cc3c(=O)n2-c2cccc(C(C)(C)C)c2)n1
- inhibition at 10 µM [1]: 96.8%

SMILES: CC(C)(C)c1cccc(-n2c(/C=C/c3ccccc3)nc3ccccc3c2=O)c1
- inhibition at 10 µM [1]: 0%

SMILES: CC(C)(C)c1cccc(-n2c(/C=C/c3ccc(C(F)(F)F)cc3)nc3ccccc3c2=O)c1
- inhibition at 10 µM [1]: 90%

SMILES: COc1cccc(-n2c(/C=C/c3cccnc3)nc3ccccc3c2=O)c1
- inhibition at 10 µM [1]: 68.4%
- log(activity) [9]: 0.5

SMILES: COc1cccc(/C=C/c2nc3ccc(Cl)cc3c(=O)n2-c2cccc(C(C)(C)C)c2)n1
- inhibition at 10 µM [1]: 0%

SMILES: CC(C)(C)c1cccc(-n2c(/C=C/c3ccc4ccccc4c3)nc3ccc(N4CCCCC4)cc3c2=O)c1
- inhibition at 10 µM [1]: 99.7%

SMILES: CC(C)(C)c1ccc(-n2c(/C=C/c3cccnc3)nc3ccccc3c2=O)cc1
- inhibition at 10 µM [1]: 0%

SMILES: Cc1cccc(-n2c(/C=C/c3cccnc3)nc3ccccc3c2=O)c1
- inhibition at 10 µM [1]: 0%

SMILES: NCc1ccc(-c2ncc(OCC3CCNCC3)nc2-c2ccc(-c3ccoc3)cc2)cc1
- inhibition at 1 µM [2]: 68%

SMILES: CC(C)(C)c1ccc(-n2c(/C=C/c3cncnc3)nc3ccccc3c2=O)cc1
- inhibition at 10 µM [1]: 0%

SMILES: COc1cccc(/C=C/c2nc3ccc(N4CCC(N5CCOCC5)CC4)cc3c(=O)n2-c2cccc(C)c2)n1
- inhibition at 10 µM [1]: 99.9%
- inhibition at 1 µM [2]: 0%

SMILES: COc1cccc(/C=C/c2nc3ccc(OC)cc3c(=O)n2-c2cccc(C(C)(C)C)c2)c1
- inhibition at 10 µM [1]: 0%

SMILES: COc1cccc(/C=C/c2nc3ccc(N4CCOCC4)cc3c(=O)n2-c2cccc(C(F)(F)F)c2)n1
- inhibition at 10 µM [1]: 0%

SMILES: CCN(CC)c1ccc2nc(/C=C/c3cccc(OC)n3)n(-c3cccc(C(C)(C)C)c3)c(=O)c2c1
- inhibition at 10 µM [1]: 99.9%
- inhibition at 1 µM [2]: 68.4%
- log(activity) [10]: 0.5
- log(activity) [9]: 3

SMILES: COc1cccc(/C=C/c2nc3ccc(-c4ccc(N5CCCC5)cc4)cc3c(=O)n2-c2cccc(C(C)(C)C)c2)n1
- inhibition at 10 µM [1]: 96.8%

SMILES: O=c1c2ccccc2nc(/C=C/c2cccnc2)n1-c1ccccc1
- inhibition at 10 µM [1]: 0%

SMILES: COc1ncccc1/C=C/c1nc2ccccc2c(=O)n1-c1cccc(C(C)(C)C)c1
- inhibition at 10 µM [1]: 68.4%
- log(activity) [9]: 0.5

SMILES: COc1cccc(/C=C/c2nc3ccc(-c4ccc(F)cc4)cc3c(=O)n2-c2cccc(C(C)(C)C)c2)n1
- inhibition at 10 µM [1]: 99%

SMILES: CC(C)(C)c1cccc(-n2c(/C=C/c3ccc4ccccc4c3)nc3ccccc3c2=O)c1
- inhibition at 10 µM [1]: 68.4%

SMILES: COc1cccc(/C=C/c2nc3ccc(N4CCC(N5CCOCC5)CC4)cc3c(=O)n2-c2cccc(C(C)(C)C)c2)n1
- inhibition at 10 µM [1]: 99.9%
- inhibition at 1 µM [2]: 90%

SMILES: COc1cccc(/C=C/c2nc3ccc(-c4ccncc4)cc3c(=O)n2-c2cccc(C(C)(C)C)c2)n1
- inhibition at 10 µM [1]: 0%

SMILES: COc1cccc(/C=C/c2nc3ccc(N4CCN(C(=O)OC(C)(C)C)CC4)cc3c(=O)n2-c2cccc(C(C)(C)C)c2)c1
- inhibition at 10 µM [1]: 99%

SMILES: COc1cccc(/C=C/c2nc3ccc(N4CCC(N5CCOCC5)CC4)cc3c(=O)n2-c2cccc(C(F)(F)F)c2)n1
- inhibition at 10 µM [1]: 68.4%

SMILES: COc1cc(/C=C/c2nc3ccc(N4CCN(C)CC4)cc3c(=O)n2-c2cccc(C(C)(C)C)c2)cc(OC)c1
- Activity [8]: Toxic

SMILES: COc1cccc(-c2ccc3nc(/C=C/c4cccc(OC)n4)n(-c4cccc(C(C)(C)C)c4)c(=O)c3c2)c1
- inhibition at 10 µM [1]: 0%

SMILES: COc1cccc(-n2c(/C=C/c3cccc(OC)n3)nc3ccc(N4CCC(N5CCOCC5)CC4)cc3c2=O)c1
- inhibition at 10 µM [1]: 99.9%
- inhibition at 1 µM [2]: 68.4%

SMILES: COc1cccc(/C=C/c2nc3ccccc3c(=O)n2-c2cccc(C(C)(C)C)c2)c1
- inhibition at 10 µM [1]: 0%

SMILES: CC(C)(C)c1ccc(-n2c(/C=C/c3cncc(Br)c3)nc3ccccc3c2=O)cc1
- inhibition at 10 µM [1]: 0%

SMILES: COc1cccc(/C=C/c2nc3ccc(N4CCCCC4)cc3c(=O)n2-c2cccc(C(C)(C)C)c2)n1
- inhibition at 10 µM [1]: 99.9%
- inhibition at 1 µM [2]: 90%
- EC50 [3]: 0.9 µM
- Activity [11]: Dose-Dependent Effect
- EC50 [4]: 0.82 µM
- EC50 [5]: 0.75 µM
- CC50 [6]: > 20 µM
- EC50 [7]: 0.16 µM

SMILES: COc1cccc(-n2c(/C=C/c3cccc(OC)n3)nc3ccc(N4CCOCC4)cc3c2=O)c1
- inhibition at 10 µM [1]: 99%

SMILES: COc1ccc2nc(/C=C/c3cccc(OC)n3)n(-c3cccc(C(C)(C)C)c3)c(=O)c2c1
- inhibition at 10 µM [1]: 0%

SMILES: COc1cccc(/C=C/c2nc3ccc(N4CCNCC4)cc3c(=O)n2-c2cccc(C(C)(C)C)c2)n1
- Activity [8]: Toxic
